Assay results: publication PMC7870562 (Bioorganic chemistry, 2020)

Key:
A431 cells [1] = assay: MTT cytotoxicity / cell viability assay, A431; assay type: cell-based, human; details: for IC50: Homo sapiens, A-431, 48 h; for selectivity index: IC50 HaCaT / IC50 A431
In short: (§1)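 Cells in 5–10% FBS/DMEM were seeded at 5×10³ per well, refed at 24 h and grown to 70% confluence. They were treated for 48 h at 37°C, 5% CO2 with two-fold serial dilutions of test compound in DMSO (≤0.1%), […], in 8–10 repeats. After MTT, absorbance was read at 562 nm. Viability was expressed relative to DMSO controls and IC50 derived by nonlinear regression. Data are mean ± SD of ≥5 independent experiments in octuplicates.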

A375 cells [2] = assay: MTT cytotoxicity / cell viability assay, A375; assay type: cell-based, human; details: for IC50: Homo sapiens, A-375, 48 h; for selectivity index: IC50 melanocytes / IC50 A375
In short: as §1

A431 cells [3] = assay: DAPI staining of apoptotic nuclei, A431; assay type: cell-based, human
In short: (§2)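 Equal numbers of cells were seeded in T-25 flasks and exposed to test compound at different concentrations for 36 h. Cells were PBS-washed, stained with DAPI in PBS and imaged by fluorescence microscopy at 10x and 1.6×10x. Apoptotic nuclei were scored by morphology and expressed as percentage of cells.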

SK-Mel-28 cells = assay: MTT cytotoxicity / cell viability assay, SK-Mel-28; assay type: cell-based, human; details: for IC50: Homo sapiens, SK-MEL-28, 48 h; for selectivity index: IC50 melanocytes / IC50 SK-Mel-28
In short: as §1

A375 cells [4] = assay: DAPI staining of apoptotic nuclei, A375; assay type: cell-based, human
In short: as §2

Melanocyte = assay: MTT cytotoxicity / cell viability assay, normal melanocytes; assay type: cell-based; details: Homo sapiens, 48 h
In short: as §1

CDK2/Cyclin A = CDK2/Cyclin A (Homo sapiens, UniProt P24941); assay: In vitro kinase activity assay; assay type: biochemical; details: 10-dose, three-fold serial dilution from 100 μM
In short: (§3)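 Kinase profiling was run at Reaction Biology. IC50 values came from 10-dose mode, three-fold serial dilutions starting at 100 μM. Reference inhibitors were co-assayed at 1 and 10 μM.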

HaCaT = assay: MTT cytotoxicity / cell viability assay, HaCaT keratinocytes; assay type: cell-based; details: Homo sapiens, 48 h
In short: as §1

c-Kit = c-Kit (Homo sapiens, UniProt P10721); assay: In vitro kinase activity assay; assay type: biochemical
In short: as §3

mTOR/FRAP1 = mTOR/FRAP1 (Homo sapiens, UniProt P42345); assay: In vitro kinase activity assay; assay type: biochemical; details: for IC50: mTOR/FRAP1 IC50, 10-dose, three-fold serial dilution from 100 μM
In short: as §3

CDK2/Cyclin E = CDK2/Cyclin E (Homo sapiens, UniProt P24941); assay: In vitro kinase activity assay; assay type: biochemical; details: 10-dose, three-fold serial dilution from 100 μM
In short: as §3

UWBCC1 cells = assay: MTT cytotoxicity / cell viability assay, UWBCC1; assay type: cell-based, human; details: for IC50: Homo sapiens, 48 h; for selectivity index: IC50 HaCaT / IC50 UWBCC1
In short: as §1

[5] = A431, treated 36 hours at ½IC50
[6] = A375, treated 36 hours at ½IC50

Chain of c-Kit (P10721 26-976): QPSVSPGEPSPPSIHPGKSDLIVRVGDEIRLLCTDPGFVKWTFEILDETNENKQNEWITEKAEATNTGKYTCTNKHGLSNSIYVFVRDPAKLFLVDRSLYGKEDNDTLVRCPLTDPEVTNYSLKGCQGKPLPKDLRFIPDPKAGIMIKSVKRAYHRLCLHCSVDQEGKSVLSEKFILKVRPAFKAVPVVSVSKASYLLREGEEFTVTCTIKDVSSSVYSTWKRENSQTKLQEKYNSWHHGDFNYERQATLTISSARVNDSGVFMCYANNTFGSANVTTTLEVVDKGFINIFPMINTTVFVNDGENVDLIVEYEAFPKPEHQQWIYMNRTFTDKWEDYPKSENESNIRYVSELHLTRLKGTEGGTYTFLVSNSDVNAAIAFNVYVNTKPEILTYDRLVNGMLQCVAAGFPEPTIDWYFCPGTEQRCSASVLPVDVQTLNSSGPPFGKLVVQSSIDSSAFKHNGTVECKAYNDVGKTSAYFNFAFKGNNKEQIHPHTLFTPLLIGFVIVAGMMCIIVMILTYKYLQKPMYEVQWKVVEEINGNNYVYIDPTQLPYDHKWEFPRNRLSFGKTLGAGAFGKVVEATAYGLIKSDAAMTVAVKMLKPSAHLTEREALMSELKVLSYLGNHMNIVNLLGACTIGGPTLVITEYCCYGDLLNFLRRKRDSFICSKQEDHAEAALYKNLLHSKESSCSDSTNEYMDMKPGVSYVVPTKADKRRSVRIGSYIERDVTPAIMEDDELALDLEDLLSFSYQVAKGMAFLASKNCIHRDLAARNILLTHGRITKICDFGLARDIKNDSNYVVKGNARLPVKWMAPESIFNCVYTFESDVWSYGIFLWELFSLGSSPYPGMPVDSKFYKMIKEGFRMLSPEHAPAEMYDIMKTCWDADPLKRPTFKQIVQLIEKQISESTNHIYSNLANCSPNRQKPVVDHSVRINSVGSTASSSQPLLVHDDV

| IC50 (CDK2/Cyclin A) [µM] | IC50 (c-Kit) [µM] | inhibition of mTOR kinase activity (in words) (mTOR/FRAP1) | IC50 (CDK2/Cyclin E) [µM] | IC50 (mTOR/FRAP1) [µM] | SMILES | IC50 (A431 cells [1]) [µM] | IC50 (A375 cells [2]) [µM] | DAPI (+) apoptotic cells (A431 cells [3]; A431, treated 36 hours at IC50) [%] | DAPI (+) apoptotic cells (A431 cells [3]; [5]) [%] | IC50 (SK-Mel-28 cells) [µM] | selectivity index (SK-Mel-28 cells) | DAPI (+) apoptotic cells (A375 cells [4]; [6]) [%] | IC50 (Melanocyte) [µM] | IC50 (HaCaT) [µM] | selectivity index (A431 cells [1]) | selectivity index (A375 cells [2]) | DAPI (+) apoptotic cells (A375 cells [4]; A375, treated 36 hours at IC50) [%] | IC50 (UWBCC1 cells) [µM] | selectivity index (UWBCC1 cells) |
| --- | --- | --- | --- | --- | --- | --- | --- | --- | --- | --- | --- | --- | --- | --- | --- | --- | --- | --- | --- |
| – | – | – | – | – | O=c1c(O)c(-c2ccc(Br)cc2Cl)oc2ccccc12 [F4, 2-(4-Bromo-2-chlorophenyl)-3-hydroxy-4H-chromen-4-one] | 61 ± 30 | > 100 | – | – | – | – | – | – | – | – | – | – | – | – |
| – | – | – | – | – | O=c1c(O)c(-c2ccc(OCc3ccccc3)cc2)oc2ccccc12 [F7, 2-(4-(Benzyloxy)phenyl)-3-hydroxy-4H-chromen-4-one] | > 100 | 88 ± 35 | – | – | – | – | – | – | – | – | – | – | – | – |
| 30.1 | 0.26 | did not substantively inhibit | – | – | CCOc1ccc(-c2oc3cc(Cl)ccc3c(=O)c2O)cc1F [F21, 7-Chloro-2-(4-ethoxy-3-fluorophenyl)-3-hydroxy-4H-chromen-4-one] | 8.2 ± 0.2 | 8.6 ± 0.4 | 14.4 | 8.8 | 12 ± 3 | 2.3 | 5.4 | 27 ± 0.1 | 26 ± 0.4 | 3.2 | 3.2 | – | – | – |
| 7.16 | 0.54 | – | 17.1 | 23.9 | Cc1ccc2c(=O)c(O)c(-c3cccc(Cl)c3)oc2c1 [F8, 2-(3-Chlorophenyl)-3-hydroxy-7-methyl-4H-chromen-4-one] | 8.3 ± 2.1 | 8.4 ± 0.4 | 12.8 | 5.84 | 22 ± 3 | 1.1 | 6.5 | 26 ± 3.8 | 22 ± 0.2 | 2.7 | 3.1 | 11.3 | 6.7 ± 1.5 | 3.3 |
| – | – | – | – | – | COc1cc(OC)c(-c2oc3ccccc3c(=O)c2O)cc1OC [F23, 3-Hydroxy-2-(2,4,5-trimethoxyphenyl)-4H-chromen-4-one] | 12 ± 1.9 | 13 ± 3.1 | – | – | 19 ± 3 | 1.6 | – | 22 ± 1 | 24 ± 1.4 | 2.0 | 1.7 | – | 9.4 ± 1.4 | 2.6 |
| 2.62 | 1.34 | – | 3.34 | 28.7 | O=c1c(O)c(-c2ccc(O)c(O)c2)oc2cc(O)ccc12 [F0, 3´,4´,7-trihydroxyflavonol, reference compound] | 26 ± 1 | 21 ± 1 | – | – | 29 ± 4 | 1.1 | – | 33 ± 2.7 | 30 ± 1.1 | 1.2 | 1.6 | – | 28 ± 0.2 | 1.1 |
| – | – | – | – | – | COc1cccc(-c2oc3cc(Br)ccc3c(=O)c2O)c1 [F15, 7-Bromo-3-hydroxy-2-(3-methoxyphenyl)-4H-chromen-4-one] | > 100 | > 100 | – | – | – | – | – | – | – | – | – | – | – | – |
| 32.5 | – | did not substantively inhibit | – | – | Cc1ccc2c(=O)c(O)c(-c3ccc(C(C)(C)C)cc3)oc2c1 [F11, 2-(4-(Tert-butyl)phenyl)-3-hydroxy-7-methyl-4H-chromen-4-one] | 4.7 ± 0.9 | 11 ± 2 | – | – | 18 ± 2 | 1.4 | – | 26 ± 1.1 | 25 ± 0.78 | 4.7 | 2.4 | – | 9.7 ± 0.6 | 2.3 |
| 12.7 | 0.33 | – | – | 1.64 | Cc1cc2oc(-c3ccc(OCc4ccccc4)cc3)c(O)c(=O)c2cc1Cl [F19, 2-(4-(Benzyloxy)phenyl)-6-chloro-3-hydroxy-7-methyl-4H-chromen-4-one] | 1.5 ± 0.3 | 13 ± 2.6 | 14.2 | 6.71 | 19 ± 3 | 1.2 | 5.6 | 27 ± 1 | 28 ± 0.31 | 19 | 1.7 | 13.3 | 1.1 ± 0.4 | 25 |
| – | – | – | – | – | O=c1c(O)c(-c2ccc(C(F)(F)F)cc2C(F)(F)F)oc2ccccc12 [F5, 2-(2,4-Bis(trifluoromethyl)phenyl)-3-hydroxy-4H-chromen-4-one] | > 100 | 95 ± 12 | – | – | – | – | – | – | – | – | – | – | – | – |
| 6.64 | 0.13 | – | 5.38 | > 100 | O=c1c(O)c(-c2ccccc2)oc2cc(Br)ccc12 [F14, 7-Bromo-3-hydroxy-2-phenyl-4H-chromen-4-one] | 5.3 ± 2.1 | 15 ± 0.08 | – | 6.92 | 22 ± 4.3 | – | 6.2 | 24 ± 0.84 | 24 ± 0.2 | 4.5 | 1.4 | 10.9 | 3.3 ± 1.3 | 7.3 |
| > 100 | > 100 | – | – | – | O=c1c(O)c(-c2cc(C(F)(F)F)cc(C(F)(F)F)c2)oc2ccccc12 [F6, 2-(3,5-Bis(trifluoromethyl)phenyl)-3-hydroxy-4H-chromen-4-one] | 8.6 ± 0.5 | 7 ± 0.32 | – | – | 27 ± 4.1 | – | – | 26 ± 1.3 | 31 ± 1.9 | 3.6 | 3.7 | – | 6.6 ± 0.79 | 4.7 |
| – | – | – | – | – | COc1ccc(-c2oc3cc(C)ccc3c(=O)c2O)c(Br)c1OC [F10, 2-(2-Bromo-3,4-dimethoxyphenyl)-3-hydroxy-7-methyl-4H-chromen-4-one] | 36 ± 0.1 | 31 ± 13 | – | – | – | – | – | – | – | – | – | – | 11 ± 5 | – |
| – | – | – | – | – | COc1ccc2c(=O)c(O)c(-c3ccc(C(C)(C)C)cc3)oc2c1 [F13, 2-(4-(Tert-butyl)phenyl)-3-hydroxy-7-methoxy-4H-chromen-4-one] | > 100 | 28 ± 24 | – | – | – | – | – | – | – | – | – | – | – | – |
| – | – | – | – | – | COc1cccc(-c2oc3ccccc3c(=O)c2O)c1 [F2, 3-Hydroxy-2-(3-methoxyphenyl)-4H-chromen-4-one] | 21 ± 16 | 28 ± 2.3 | – | – | – | – | – | – | – | – | – | – | – | – |
| – | – | – | – | – | O=c1c(O)c(-c2ccc(SC(F)(F)F)cc2)oc2ccccc12 [F3, 3-Hydroxy-2-(4-((trifluoromethyl)thio)phenyl)-4H-chromen-4-one] | 9.7 ± 2.3 | 14 ± 0.2 | – | – | 5.2 ± 1.7 | 6.0 | – | 31 ± 0.74 | 27 ± 0.7 | 2.8 | 2.2 | – | – | – |
| – | – | – | – | – | O=c1c(O)c(-c2ccccc2)oc2ccccc12 [F1, 3-Hydroxy-2-phenyl-4H-chromen-4-one] | 15 ± 0.04 | 14 ± 0.8 | – | – | 21 ± 1 | 1.2 | – | 27 ± 0.9 | 38 ± 0.02 | 2.5 | 1.9 | – | 12 ± 0.8 | 3.2 |
| – | – | – | – | – | COc1ccc2c(=O)c(O)c(-c3ccc(Br)cc3)oc2c1 [F12, 2-(4-Bromophenyl)-3-hydroxy-7-methoxy-4H-chromen-4-one] | > 100 | > 100 | – | – | – | – | – | – | – | – | – | – | – | – |
| – | – | – | – | – | COc1cc(-c2oc3ccc(F)cc3c(=O)c2O)cc(OC)c1OC [F22, 6-Fluoro-3-hydroxy-2-(3,4,5-trimethoxyphenyl)-4H-chromen-4-one] | 13 ± 2.6 | 15 ± 1.9 | – | – | – | – | – | 24 ± 1.6 | 23 ± 1.9 | 1.8 | 1.6 | – | 11 ± 2 | 2.1 |
| – | – | – | – | – | Cc1cc2oc(-c3ccc(C(C)(C)C)cc3)c(O)c(=O)c2cc1Cl [F18, 2-(4-(Tert-butyl)phenyl)-6-chloro-3-hydroxy-7-methyl-4H-chromen-4-one] | 24 ± 5.6 | > 100 | – | – | – | – | – | – | – | – | – | – | – | – |
| – | – | – | – | – | COc1ccc(-c2oc3ccc(Br)cc3c(=O)c2O)cc1OC [F16, 6-Bromo-2-(3,4-dimethoxyphenyl)-3-hydroxy-4H-chromen-4-one] | > 100 | 79.5 ± 9 | – | – | – | – | – | – | – | – | – | – | 40 ± 0.89 | – |
| – | – | – | – | – | COc1cccc2c1C(=O)c1c(O)c3c(c(O)c1C2=O)C[C@@](O)(C(=O)CO)C[C@@H]3O[C@H]1C[C@H](N)[C@H](O)[C@H](C)O1 [Doxorubicin, reference compound] | 0.37 ± 0.02 | 0.1 ± 0.01 | – | – | 0.23 ± 0.06 | – | – | – | 0.07 ± 0.01 | 0.2 | – | – | – | – |
| – | – | – | – | – | COc1cc(OC)c(-c2oc3cc(Cl)ccc3c(=O)c2O)cc1OC [F24, 7-Chloro-3-hydroxy-2-(2,4,5-trimethoxyphenyl)-4H-chromen-4-one] | > 100 | > 100 | – | – | – | – | – | – | – | – | – | – | – | – |
